Drawing on ChEMBL document CHEMBL1144224, “Molecular design to enhance the penetration into the retina via ocular instillation” (Bioorg Med Chem Lett, 2008), this text covers logP, AUC(0-t) and concentration for five molecules.

The nature of data set [1]: Octanol-water partition coefficient, log P of the compound. It is filed as physicochemical. The procedure, abridged:
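Log P measured as the partition coefficient between n-octanol and water.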

The nature of data set [2]: AUC (0 to 4 hrs) in Japanese white rabbit retina after ocular instillation of 1% suspension. Type of data set: ADME, tissue-based, Oryctolagus cuniculus. Set-up: time < 4 hr. As to conditions: topical or ocular. Put shortly:
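Rabbit eyes given topical drops of 1% suspension or solution. Retinal drug levels measured over 0–4 h, with n = 3-4 eyes per time point. AUC0–4h is calculated from the mean level-time curve.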

A short description of data set [3]: AUC (0 to 4 hrs) in Japanese white rabbit aqueous humor after ocular instillation of 1% suspension. Also on record: time < 4 hr. As to conditions: topical or ocular. It is filed as ADME, Oryctolagus cuniculus. The procedure, abridged: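 Rabbit eyes given topical drops of 1% suspension or solution. Aqueous humor drug levels measured over 0–4 h, with n = 3-4 eyes per time point. AUC0–4h is calculated from the mean level-time curve.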

The nature of data set [4]: Plasma AUC (0 to 4 hrs) in cynomolgus monkey at 10 mg/kg, po. Type of data set: ADME, organism-based, Macaca fascicularis. Set-up: time < 4 hr, dose 10 mg/kg, route oral. The procedure, abridged: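 Cynomolgus monkeys dosed orally at 10 mg/kg as a 0.2% suspension or solution in 0.5% carboxymethyl cellulose. Plasma drug levels followed over 0–4 h (n = 3-6), and AUC0–4h is derived from the plasma level-time curve.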

The nature of data set [5]: Drug concentration in rat retina at 10 mg/kg, po at Tmax time. Type of data set: ADME, organism-based. Also on record: dose 10 mg/kg, route oral. Particulars: in vivo, read-out: Drug uptake.
A short description of data set [6]: Drug concentration in rat retina at 10 mg/kg, po after 4 hrs. It is filed as ADME, organism-based. Set-up: dose 10 mg/kg, route oral. As to conditions: read-out: Drug uptake.

By logP is commonly meant a log measure of how a compound divides between an organic and an aqueous phase. In general, AUC(0-t) refers to exposure summed from dosing to a finite time, without extrapolation to infinity. In data set [1], `COCCOCCOCCOCCOCCOC(=O)N[C@@H](CC(C)C)C(=O)N[C@@H](Cc1ccccc1)C(=O)C(=O)NC1CC1` yielded a logP of 0.72. In addition, the values for the AUC(0-t) at 4 h in data set [2] and in data set [3] were 2.99 µM·h and 1.96 µM·h, respectively.
In data set [1], `COCCOCCOCCOCCOC(=O)N[C@@H](CC(C)C)C(=O)N[C@@H](Cc1ccccc1)C(=O)C(=O)NC1CC1` showed a logP of 0.7. Also, the exposure AUC(0-t) at 4 h in data set [2] amounted to 7.12 µM·h; in data set [3] it was 5.89 µM·h; in data set [4] it was 1.61 µM·h.
On to `COCCOCCOC(=O)N[C@@H](CC(C)C)C(=O)N[C@@H](Cc1ccccc1)C(=O)C(=O)NC1CC1`, for which the logP in data set [1] turned out to be 0.91. Besides, the AUC(0-t) at 4 h in data set [2] was found to be 2.37 µM·h; in data set [3], 1.55 µM·h; in data set [4], 2.43 µM·h. Further, the concentration in data set [5] came to 400 nM. In data set [6], the concentration at 4 h was 200 nM.
Molecule `COCCOC(=O)N[C@@H](CC(C)C)C(=O)N[C@@H](Cc1ccccc1)C(=O)C(=O)NC1CC1` registered a logP in data set [1] of 1. Further, the area under the curve AUC(0-t) at 4 h came out at 1.32 µM·h in data set [2], 1.9 µM·h in data set [3] and 1.88 µM·h in data set [4].
`COCCOCCOCCOC(=O)N[C@@H](CC(C)C)C(=O)N[C@@H](Cc1ccccc1)C(=O)C(=O)NC1CC1` came in with a logP in data set [1] of 0.93. The AUC(0-t) at 4 h in data set [2] was found to be 13.1 µM·h; in data set [3] it was 7.88 µM·h; in data set [4] it was 1.6 µM·h.
